We go through three molecules from PMC12707352 (Angewandte Chemie (International Ed. in English), 2025).

Broadly, the EC50 is the concentration giving half of the maximal effect.

Assay [1] has as its system RAW 264.7 cells. The settings on record: read-out: EC50 (ferroptosis inhibition); in RAW 264.7 cells; cited from earlier work.
For assay [2], the system named is RAW 264.7 murine macrophage‐like cells. Briefly: EZ-Cytox cell viability assay with RSL3 co-treatment. In kind it is cell-based. As to conditions: RSL3 1 µM + DMSO, 24 h, EZ-Cytox (WST), n = 3. An outline of the steps: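 RAW 264.7 murine macrophage-like cells were co-treated for 24 h with RSL3 (1 µM) plus test compound. The screen used 10 µM, and dose-response used 0.3–20 µM on a log scale. Viability was read by EZ-Cytox and normalized to DMSO. Mean ± SD, n = 3.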

The subject of assay [3] is HeLa cells. Briefly: Lipid peroxidation, fluorescence imaging with BODIPY 665/676. The assay is classed as cell-based, human. As to conditions: RSL3 1 µM, 3 h, BODIPY 665/676 imaging. An outline of the steps:
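HeLa cells were treated for 3 h with DMSO, test compound (40 µM), RSL3 (1 µM) or both. They were then stained for 0.5 h with Hoechst 33342 (2 µg/ml) and BODIPY 665/676 (5 µM). Cells were imaged by fluorescence, and BODIPY intensity was quantified relative to DMSO-treated cells. Mean ± SD, n = 21; one-way ANOVA.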

Assay [4] has as its system RAW 264.7 cells. Briefly: Lipid peroxidation, flow cytometry with BODIPY 665/676. As to conditions: RSL3 1 µM, 4 h, BODIPY 665/676 flow cytometry. In kind it is cell-based, murine. In a few lines:
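RAW 264.7 cells were treated for 4 h with DMSO, RSL3 (1 µM) or test compound plus RSL3. They were then stained with BODIPY 665/676 for 0.5 h. Mean fluorescence intensity was read by flow cytometry. Mean ± SD, n = 3; one-way ANOVA.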
In general terms: A flow cytometer gives signals particle by particle.

The conditions of assay [5]: macrocyclic analog of crizotinib; cited from earlier work.

Regarding `CCOC(=O)c1ccc(NC2CCCCC2)c(N)c1` [ferrostatin‐1], the 50% effective concentration (EC50) in assay [1] was 40 ± 4 nM.

For `COC(=O)c1ccc([C@H]2c3[nH]c4ccccc4c3C[C@H](C(=O)OC)N2C(=O)CCl)cc1` [RSL3, RAS‐selective lethal 3], in assay [2], the “Cell viability with RSL3 alone” value was 18%. In assay [3], the “Lipid peroxide level (imaging), RSL3 alone” value is “markedly increased lipid peroxide levels”. Also, in assay [4], the “Lipid peroxide level (flow cytometry), RSL3 alone” value is given as “markedly increased lipid peroxide levels”.

For the molecule `C[C@H]1Oc2cc(cnc2N)-c2c(nn(C)c2C#N)CN(C)C(=O)c2ccc(F)cc21` [lorlatinib], the “Potency increase through macrocyclization” value in assay [5] is ~80 fold.
